Data reported in ChEMBL document CHEMBL4024779, “Novel Terminal Bipheny-Based Diapophytoene Desaturases (CrtN) Inhibitors as Anti-MRSA/VISR/LRSA Agents with Reduced hERG Activity” (J Med Chem, 2018).
Calls of active or inactive are those of the source. The calls are words filed in the database; no cut-off is given here.

Legend:
[1] = system: Staphylococcus aureus; assay: Antibacterial activity against methicillin-resistant Staphylococcus aureus USA300 LAC assessed as change in bacterial growth at 0.2 mM […]; type: functional
[2] = system: Staphylococcus aureus; assay: In vivo anti-virulence activity against Staphylococcus aureus Newman infected in BALB/c mouse model assessed as reduction in bacterial load in heart at 0.1 mg bid for 3.5 days administered intraperitoneally 6 hrs post infection by serial dilution method; type: functional, organism-based
Procedure, shortened: (§1)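 Mice (n=10 per group) got 2.3 × 10^7 CFU S. aureus Newman by retro-orbital injection. Compound was given intraperitoneally b.i.d., either 24 h before infection (4.5 d) or 6 h after infection (3.5 d). Mice were sacrificed after 4.5 d and CFU counted in kidneys and hearts. Groups were compared by two-tailed Mann-Whitney test.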

[3] = system: Staphylococcus aureus; assay: In vivo anti-virulence activity against methicillin-resistant Staphylococcus aureus Mu50 infected in BALB/c mouse model assessed as reduction in bacterial load in kidneys at 0.1 mg bid for 3.5 days administered intraperitoneally 6 hrs post infection by serial dilution method; type: functional; design: scale not given: the % may be the effect or the level left
Procedure, shortened: (§2)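 Mice (n=10 per group) infected retro-orbitally with S. aureus Mu50 (1.1 × 10^9 or 1.3 × 10^9 CFU) or NRS271 (2.3 × 10^8 CFU). Compound given i.p. b.i.d., either 6 h after infection for 3.5 d or 24 h before infection for 4.5 d. Mice killed after 4.5 d; log10 CFU per organ counted in kidneys and hearts. Two-tailed Mann−Whitney test.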

[4] = target: T1, 4,4'-diapophytoene desaturase (4,4'-diaponeurosporene-forming) (Staphylococcus aureus (strain Mu50 / ATCC 700699), UniProt Q99R76); assay: Inhibition of CrtN in methicillin-resistant Staphylococcus aureus Mu50 assessed as reduction in staphyloxanthin levels after 48 hrs by spectrophotometric method-based pigment inhibition assay; design: species or system Staphylococcus aureus subsp. aureus Mu50
T1 sequence (Q99R76 whole entry): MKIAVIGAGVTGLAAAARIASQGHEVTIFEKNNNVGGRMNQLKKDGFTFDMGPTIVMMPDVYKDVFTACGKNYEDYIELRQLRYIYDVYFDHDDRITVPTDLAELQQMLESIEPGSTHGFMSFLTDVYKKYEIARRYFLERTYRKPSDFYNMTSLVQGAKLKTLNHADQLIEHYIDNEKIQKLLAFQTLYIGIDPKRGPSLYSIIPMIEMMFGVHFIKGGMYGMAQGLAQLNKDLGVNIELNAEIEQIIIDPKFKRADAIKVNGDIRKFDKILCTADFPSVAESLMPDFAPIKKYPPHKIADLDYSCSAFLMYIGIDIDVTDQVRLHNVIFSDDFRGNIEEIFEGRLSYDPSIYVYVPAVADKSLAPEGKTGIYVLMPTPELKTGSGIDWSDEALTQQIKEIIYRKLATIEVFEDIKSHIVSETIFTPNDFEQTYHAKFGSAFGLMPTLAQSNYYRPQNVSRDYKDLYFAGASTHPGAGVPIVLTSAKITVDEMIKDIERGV

[5] = system: Staphylococcus aureus; assay: Antibacterial activity against methicillin-resistant Staphylococcus aureus NRS271 assessed as change in bacterial growth at 0.2 mM […]; type: functional
[6] = system: Staphylococcus aureus; assay: In vivo anti-virulence activity against methicillin-resistant Staphylococcus aureus NRS271 infected in BALB/c mouse model assessed as reduction in bacterial load in heart at 0.1 mg bid for 4.5 days administered intraperitoneally 24 hrs prior to infection by serial dilution method; type: functional; design: scale not given: the % may be the effect or the level left; procedure, shortened: as §2
[7] = system: Staphylococcus aureus; assay: In vivo anti-virulence activity against methicillin-resistant Staphylococcus aureus NRS271 infected in BALB/c mouse model assessed as reduction in bacterial load in kidneys at 0.1 mg bid for 3.5 days administered intraperitoneally 6 hrs post infection by serial dilution method; type: functional; design: scale not given: the % may be the effect or the level left; procedure, shortened: as §2
[8] = system: Staphylococcus aureus; assay: In vivo anti-virulence activity against methicillin-resistant Staphylococcus aureus Mu50 infected in BALB/c mouse model assessed as reduction in bacterial load in kidneys at 0.4 mg bid for 4.5 days administered intraperitoneally 24 hrs prior to infection by serial dilution method; type: functional; design: scale not given: the % may be the effect or the level left; procedure, shortened: as §2
[9] = system: Staphylococcus aureus; assay: Antibacterial activity against Staphylococcus aureus Newman assessed as change in bacterial growth at 0.2 mM […]; type: functional
[10] = target: T2, 4,4'-diapophytoene desaturase (4,4'-diaponeurosporene-forming) (Staphylococcus aureus (strain Newman), UniProt O07855); assay: Inhibition of CrtN in Staphylococcus aureus Newman after 12 resistant development passages under 0.15% v/v H2O2 assessed as reduction in staphyloxanthin levels under IC90 level after 48 hrs by spectrophotometric method-based pigment inhibition assay; design: species or system Staphylococcus aureus subsp. aureus str. Newman
T2 sequence (O07855 whole entry): T1 sequence (Q99R76 whole entry)

[11] = system: HepG2; assay: Cytotoxicity against human HepG2 cells after 43 hrs by Alamar blue dye-based fluorescence assay; type: cell-based; details: HepG2, 43 h
[12] = system: Staphylococcus aureus; assay: In vivo anti-virulence activity against methicillin-resistant Staphylococcus aureus Mu50 infected in BALB/c mouse model assessed as reduction in bacterial load in heart at 0.1 mg bid for 4.5 days administered intraperitoneally 24 hrs prior to infection by serial dilution method; type: functional; design: scale not given: the % may be the effect or the level left
Procedure, shortened: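 Mice were challenged with 1.3 × 10^9 CFU Mu50. Compound was given intraperitoneally, either 24 h before or 6 h after infection. Log10 CFU was counted in kidneys and hearts.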

[13] = system: Staphylococcus aureus; assay: Chemo-sensitization activity in human whole blood infected with compound-pre-treated non-pigmented Staphylococcus aureus Newman strain assessed as whole blood-induced bacterial killing by measuring survival rate at 1 uM after 6 hrs by serial dilution method (reference value: 13.3%); type: functional
[14] = system: Staphylococcus aureus; assay: In vivo anti-virulence activity against Staphylococcus aureus Newman infected in BALB/c mouse model assessed as reduction in bacterial load in heart at 0.1 mg bid for 4.5 days administered intraperitoneally 24 hrs prior to infection by serial dilution method; type: functional, organism-based; procedure, shortened: as §1
[15] = system: Trichophyton rubrum; assay: In vitro antifungal activity against Trichophyton rubrum after 7 days by serial dilution method; type: functional; details: 168 h
[16] = system: Staphylococcus aureus; assay: In vivo anti-virulence activity against Staphylococcus aureus Newman infected in BALB/c mouse model assessed as reduction in bacterial load in kidneys at 0.4 mg bid for 3.5 days administered intraperitoneally 6 hrs post infection by serial dilution method; type: functional, organism-based; procedure, shortened: as §1
[17] = system: Staphylococcus aureus; assay: In vivo anti-virulence activity against methicillin-resistant Staphylococcus aureus NRS271 infected in BALB/c mouse model assessed as reduction in bacterial load in kidneys at 0.4 mg bid for 4.5 days administered intraperitoneally 24 hrs prior to infection by serial dilution method; type: functional; design: scale not given: the % may be the effect or the level left; procedure, shortened: as §2
[18] = system: Staphylococcus aureus; assay: In vivo anti-virulence activity against methicillin-resistant Staphylococcus aureus Mu50 infected in BALB/c mouse model assessed as reduction in bacterial load in kidneys at 0.4 mg bid for 3.5 days administered intraperitoneally 6 hrs post infection by serial dilution method; type: functional; design: scale not given: the % may be the effect or the level left; procedure, shortened: as §2
[19] = system: Staphylococcus aureus; assay: In vivo anti-virulence activity against Staphylococcus aureus Newman infected in BALB/c mouse model assessed as reduction in bacterial load in kidneys at 0.1 mg bid for 3.5 days administered intraperitoneally 6 hrs post infection by serial dilution method; type: functional, organism-based; procedure, shortened: as §1
[20] = system: Staphylococcus aureus; assay: Antibacterial activity against methicillin-resistant Staphylococcus aureus Mu50 assessed as change in bacterial growth at 0.2 mM […]; type: functional
[21] = system: Staphylococcus aureus; assay: In vivo anti-virulence activity against methicillin-resistant Staphylococcus aureus Mu50 infected in BALB/c mouse model assessed as reduction in bacterial load in heart at 0.4 mg bid for 4.5 days administered intraperitoneally 24 hrs prior to infection by serial dilution method; type: functional; design: scale not given: the % may be the effect or the level left; procedure, shortened: as §2
[22] = system: Staphylococcus aureus; assay: In vivo anti-virulence activity against methicillin-resistant Staphylococcus aureus NRS271 infected in BALB/c mouse model assessed as reduction in bacterial load in heart at 0.1 mg bid for 3.5 days administered intraperitoneally 6 hrs post infection by serial dilution method; type: functional; design: scale not given: the % may be the effect or the level left; procedure, shortened: as §2

SMILES: CN(C/C=C/c1ccc(-c2ccccc2)cc1)Cc1coc2ccccc12.Cl
- Activity [1]: inactive
- Activity [2]: Active
- Activity [3]: >95%
- IC50 [4]: 0.8 nM
- Activity [5]: inactive
- Activity [6]: >95%
- Activity [7]: >95%
- Activity [8]: >95%
- Activity [9]: inactive
- IC50 [10]: 1.8 nM
- IC50 [11]: 106000 nM
- Activity [12]: >95%
- survival at 1 µM [13]: 1.3%
- Activity [14]: Active
- MIC80 [15]: 64 µg/mL
- Activity [16]: Active
- Activity [17]: >95%
- Activity [18]: >95%
- Activity [19]: Active
- Activity [20]: inactive
- Activity [21]: >95%
- Activity [22]: >95%

SMILES: CN(C/C=C/c1ccc(-c2ccccc2)cc1)Cc1cccc2cc[nH]c12.Cl
- Activity [1]: inactive
- Activity [2]: inactive
- Activity [3]: >95%
- IC50 [4]: 0.4 nM
- Activity [5]: inactive
- Activity [6]: >95%
- Activity [7]: >95%
- Activity [8]: >95%
- Activity [9]: inactive
- IC50 [10]: 2.6 nM
- IC50 [11]: 21900 nM
- Activity [12]: >95%
- Activity [13]: Active
- Activity [14]: inactive
- MIC80 [15]: > 64 µg/mL
- Activity [16]: inactive
- Activity [17]: >95%
- Activity [18]: >95%
- Activity [19]: inactive
- Activity [20]: inactive
- Activity [21]: >95%
- Activity [22]: >95%
